Screens deposited in PubChem by several laboratories.
MDM2 E3 inh – inhibitors of human Mdm2 E3 ubiquitin ligase; Q00987; cell-based MDM2 ubiquitination luciferase reporter, 2 h; 0 = plate control, 100 = twice control, blank-subtracted; signal enhancement, % at 5 µM; hit rate 0.11% among 210,000;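 active = signal enhancement of 30% or more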;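 also: luminescence tracks abundance of the self-degrading MDM2-luciferase fusion protein; higher signal means inhibition of MDM2 E3 ligase activity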
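Buffer or medium: Cells held in DMEM | Assay system: Stable mammalian line carrying autodegrading MDM2–luciferase fusion reporter | Quantity: 2000 cells/well | Times: 4 h settle plus 2 h compound, 37 °C | Doses: One concentration, 5 µM, with 0.2% DMSO | Technique: Luminescence with SteadyLite reagent, 15 min at room temperature | Benchmarks: Plate controls and plate blanks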
CHOP UPR activ – apoptotic UPR (CHOP) activation; CHO-CHOP luciferase reporter, luminescence; percent of tunicamycin response over DMSO baseline; activation, % at 10 µM; hit rate 0.34% among 330,000; AID 449763;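 active = at 10 µM dose, activation of 40% or more, normalized to positive control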;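 also: 100% = tunicamycin at 10 µg/mL and 0% = DMSO alone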
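measured by = luciferase luminescence | assay system = CHO-CHOP cells, stable luciferase reporter of PERK-eIF2a-CHOP signalling | amount = 500 reporter cells seeded per well | timing = 6 h compound exposure at 37 °C after overnight seeding | controls = positive tunicamycin 10 µg/mL, negative DMSO alone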
Mdm2-MdmX inh – disrupts the human Mdm2-MdmX interaction; SaOS-2 split-luciferase Mdm2/MdmX complementation, luminescence; inhibition, % at 8 µM; O15151+Q00987; AID 485346; hit rate 3% among 330,000;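 active = inhibition of at least 50% at 8 µM in the primary screen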
B2AR ag – agonists of human beta-2 adrenergic receptor inducing internalization; hit rate 0.43% among 340,000; response, % (test concentration not listed); Am2.2-beta2AR cells, FAP receptor internalization, flow cytometry; P07550; AID 504454;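 active = response above a set limit, near 3 SD of response in nonfluorescent compounds, cut at about 42% in these data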
Target sequence (P07550 whole entry, looked up): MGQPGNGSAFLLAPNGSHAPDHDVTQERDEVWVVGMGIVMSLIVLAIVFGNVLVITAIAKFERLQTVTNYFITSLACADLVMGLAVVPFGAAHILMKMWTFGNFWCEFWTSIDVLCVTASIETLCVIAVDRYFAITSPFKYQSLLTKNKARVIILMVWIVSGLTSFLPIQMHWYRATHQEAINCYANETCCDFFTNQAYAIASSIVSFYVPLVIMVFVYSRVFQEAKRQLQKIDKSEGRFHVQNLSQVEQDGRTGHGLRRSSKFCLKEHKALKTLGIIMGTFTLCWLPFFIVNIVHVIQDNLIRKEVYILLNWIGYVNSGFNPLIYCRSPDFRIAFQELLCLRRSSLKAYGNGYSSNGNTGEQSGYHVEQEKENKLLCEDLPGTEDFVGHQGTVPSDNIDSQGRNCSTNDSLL
Dynein cargo inh – dynein cargo transport inhibition; z-score, hits read low; 3617.4 mouse cells, GR-EGFP nuclear translocation imaging; test concentration mostly 20 µM; stimulated with dexamethasone, 1 µM; hits give low values; hit rate 0.47% among 220,000;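 active = plate z-score of nuclear minus cytoplasmic receptor signal below a set negative limit, without overly bright fluorescence or cell loss, cut at about -3.5 in these data, passing the limit was not always enough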;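 also: z-score of nuclear minus cytoplasmic ring GR-EGFP intensity difference per well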
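Buffer or medium – tet-free medium with charcoal-stripped serum · Signal – automated 10x imaging of fixed Hoechst-stained cells · Also added – dexamethasone agonist, 1.0 µM final, for 30 min · Incubation – induction 48 h, compound 1 h, agonist 30 min · Read-out – GR-EGFP nuclear translocation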
XBP1 UPR activ – activators of adaptive arm of unfolded protein response (XBP1). CHO-XBP1 luciferase reporter, IRE1-XBP1 UPR activation, luminescence; percent of tunicamycin response, DMSO as zero. activation, % at 20 µM. hit rate 0.33% among 330,000;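 active = versus positive control, 20 µM dose yields 30% or more activation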;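 also: 100% = tunicamycin at 10 µg/mL and 0% = DMSO only wells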
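Signal: luciferase luminescence; Assay system: CHO-XBP1 luciferase reporter cells; Amount: one thousand reporter cells per well; Dosing: 20 µM single concentration, DMSO 1%; Benchmarks: high control tunicamycin 10 µg/mL final, low control DMSO vehicle only; Schedule: 6 h compound exposure at 37 °C, 5% CO2; Evaluation: percent activation relative to tunicamycin reference.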
Mdm2 MdmX conf – confirmation of human Mdm2/MdmX interaction inhibitors; shares compounds with Mdm2-MdmX inh; hit rate 55% among 10,000; Mdm2-MdmX binding, luminescent assay; inhibition, % at 8 µM; in the data active = inhibition above about 40%
FLuc counter – inhibits full-length luciferase, flagging false Mdm2/MdmX hits; shares compounds with Mdm2-MdmX inh; SaOS-2 full-length luciferase counterscreen, luminescence; inhibition, % at 8 µM; hit rate 77% among 6,200; AID 504607;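 active = mean inhibition at 8 µM reaching about 37%, which flags the compound as non-specific, limit read from the data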;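 also: p53-null SaOS-2 cells with luciferase driven by a doxycycline-inducible promoter; compound on cells about two nights before reading with doxycycline added after day one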
An asterisk follows results filed as active; . = not tested or not shown. Sampled rows, rich in hits. Any-hit rate of the full collection: about 3.7%.

SMILES	MDM2 E3 inh	CHOP UPR activ	Mdm2-MdmX inh	B2AR ag	Dynein cargo inh	XBP1 UPR activ	Mdm2 MdmX conf	FLuc counter
CCc1nc(SCC(=O)Nc2c(C)nn(C)c2C)c2cnn(-c3ccccc3)c2n1	-5.8	.	.	.	0.51	.	.	.
N#Cc1c(N)nc2c(c1-c1ccc3c(c1)OCO3)CCc1ccccc1-2	-2.5	5.4	64.5*	3.5	-0.243	1.2	35.9	92.2*
CN(C(=O)c1cccc(NC(=O)Cc2ccc(NC(=O)C3CCN(C(=O)C4CCCCC4)CC3)cc2)c1)C1CC1	.	.	.	-9.6	.	.	.	.
C/C(=C\c1ccccc1)CN1CCN(C(C)C)C(CCO)C1 (stereo unspecified)	.	2.2	-17.0	-3.6	.	-6.1	.	.
Cc1cc(C)c2nc(N3CCC(C(=O)NCCCN4CC(C)CC(C)C4)CC3)sc2c1 (stereo unspecified)	-35.1	4.3	96.8*	37.2	5.29	5.9	76.3*	32.3
COc1ccc(C2=Nn3c(nnc3-c3ccccc3F)SC2)cc1OC1CCOC1 (stereo unspecified)	.	-1.2	70.1*	19.0	.	10.9	63.5*	33.4
O=C(CCNS(=O)(=O)c1ccccc1F)N1CCN(C/C=C/c2ccccc2)CC1	.	0.5	-13.9	-2.6	.	-2.4	.	.
Cc1cc(C)cc(C(=O)OCC(=O)N2CCCCCC2)c1	.	1.0	9.7	4.0	.	4.5	.	.
COc1ccc2oc(C)c(C(=O)c3ccccc3)c2c1	.	3.7	1.0	3.5	.	1.1	.	.
Cc1cccc(OCC(=O)Nc2cccc(-c3nnc(-c4ccccc4)o3)c2)c1C	-10.3	2.7	13.6	6.1	-0.111	-0.7	.	.
CC(C)(C)c1ccc(C(=O)O/N=C(\N)c2ccccn2)cc1	.	-5.6	98.2*	-6.5	.	-11.0	97.3*	28.0
CC1CCCC(NC(=O)CN2C(=O)NC(C)(c3cc(F)ccc3F)C2=O)C1C (stereo unspecified)	.	-0.7	12.5	0.5	.	-2.8	.	.
Cc1cc(/C=N/n2c(COc3ccccc3C)nc3ccccc3c2=O)c(O)c([N+](=O)[O-])c1	-15.0	1.3	56.1*	-409.8	-0.616	4.0	63.5*	46.1*
CCCn1c(C(C)Nc2nc(-c3ccc(Cl)c([N+](=O)[O-])c3)cs2)nc2cc(Cl)c(N3CCCCC3)cc21 (stereo unspecified)	.	1.9	61.4*	-5.6	.	-2.2	21.1	.
CC(=O)Nc1ccc(S(=O)(=O)Nc2cc(S(=O)(=O)N3CCCCC3)ccc2O)cc1	.	-0.4	5.7	-0.9	.	-0.8	.	.
CS(=O)(=O)c1ncc(Cl)c(C(=O)Nc2ccc(N3CCOCC3)cc2)n1	-6.2	-8.4	88.3*	20.5	-2.28	-8.2	53.3*	40.7*
Cc1cccn2c(=O)c3cc(C(=O)NC4CCCCC4)c(=N)n(Cc4ccccc4)c3nc12	.	7.5	93.5*	32.4	.	-2.8	31.4	.
Cc1cc(NC(=O)c2sccc2C)n(-c2nc3ccccc3[nH]2)n1	.	-1.1	58.7*	-1.5	0.0896	12.7	25.6	.
Cc1nc(C(=O)Nc2ccccc2Cl)cc2c1[nH]c1ccccc12	-19.5	4.1	80.1*	-5.4	0.421	2.2	57.1*	56.1*
CCn1c(SCC(=O)N2CC(C)OC(C)C2)nc2c([nH]c3ccccc32)c1=O (stereo unspecified)	.	1.0	21.4	6.7	.	-2.7	.	.
O=C(Nc1ccccc1)C1=C[C@@H](C2CCCCC2)C[C@@H](OCc2ccc(CO)cc2)O1	.	1.9	96.5*	-12.7	-0.746	3.6	75.6*	24.1
CC(=O)c1c(C)c(C)c2n1CCn1c(C)ccc1-2	.	2.1	23.2	7.6	-0.705	-0.9	.	.
COCCN(C(=O)COC(=O)/C=C/c1nc2ccccc2s1)c1c(N)n(Cc2ccccc2)c(=O)[nH]c1=O	.	0.6	64.0*	0.6	.	-1.7	38.6	.
COC(=O)c1cc2sccc2n1Cc1nc(-c2ccc(OC)cc2)oc1C	-22.2	0.3	68.2*	-1.9	-1.04	-3.5	28.4	.
O=C(CCCN1C(=O)/C(=C/c2cccs2)SC1=S)Nc1cccc(O)c1	.	-0.8	88.7*	1.8	.	-2.0	79.7*	73.0*
SMILES	MDM2 E3 inh	CHOP UPR activ	Mdm2-MdmX inh	B2AR ag	Dynein cargo inh	XBP1 UPR activ	Mdm2 MdmX conf	FLuc counter
COC(=O)c1cc(C)ccc1/C=C1/Cc2c(C)cc(C)cc2C1=O	.	.	.	-9.1	.	.	.	.
CN1CCN(c2ccc(Cl)cc2NC(=O)c2ccc(S(=O)(=O)N(C)C)cc2)CC1	8.0	-2.5	46.4	4.0	-0.561	1.8	.	.
OCCOCCN1CCN(C2=Nc3ccccc3Sc3ccccc32)CC1	.	3.5	23.9	5.0	.	-1.5	.	.
COc1ccc(OC)c(NC(=O)NNC(=O)COc2ccc(F)cc2F)c1	.	-0.5	8.9	-11.1	.	-3.8	.	.
Cc1cc(C)n(CC(=O)NC2CCCCC2C)c(=O)c1C#N (stereo unspecified)	.	-0.9	19.2	-2.1	.	-0.6	.	.
CC(=C/c1ccccc1)/C=N/n1c(-c2ccncc2)n[nH]c1=S	-12.3	-1.2	73.6*	-1.9	-0.704	-0.5	78.2*	53.2*
COc1ccc(-c2nn(-c3ccccc3)cc2/C=C2/SC(=S)N(Cc3ccco3)C2=O)c(C)c1	3.1	1.7	58.7*	6.5	-0.676	-0.8	12.5	.
CN(C)C/C=C/C(=O)Nc1cccc(-c2c[nH]c3ncnc(Oc4ccc(NC(=O)CC(=O)Nc5ccc(F)cc5)cc4F)c23)c1	.	-1.3	68.0*	-14.1	.	-2.9	1.5	.
CC(CC(=O)O)Nc1ccccc1O (stereo unspecified)	-9.1	2.2	-30.3	-5.0	0.287	0.4	.	.
CC(CCCC(C)(C)O)CC1C2=C(CCCC2=O)OC2=C1C(=O)CCC2 (stereo unspecified)	5.1	1.4	-11.0	-0.8	-0.0044	2.1	.	.
O=C(NCc1ccccc1)c1cccc(COc2cc(Cl)ccc2Cl)c1	1.7	3.6	-20.9	1.1	0.467	3.7	.	.
